Assay [1] has as its system Brain. Nature of the assay: Antioxidant activity in Wistar rat brain assessed as inhibition of lipid peroxidation. Type of assay: functional, tissue-based. The procedure, abridged:
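Brain homogenate (10% w/v) of young adult male Wistar rats in 0.15 M KCl, 800g 10 min supernatant. Compounds in DMSO at varying amounts; peroxidation started with FeCl3 plus ascorbic acid, 20 min at 37 C. Stopped with phosphotungstic acid and thiobarbituric acid, heated 100 C 10 min, n-butanol extract read by fluorescence (ex 515/em 555 nm); IC50 from log dose–inhibition curve.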

For assay [2], the system named is Radical scavenging activity. Briefly: Antioxidant activity assessed as DPPH free radical scavenging activity. The assay is classed as functional. The procedure, abridged: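 DPPH in methanol (150 µM) incubated with various compound concentrations at 37 C for 30 min; absorbance read at 517 nm. Percent scavenging = 100 × (Abs control − Abs compound)/Abs control; IC50 obtained by linear regression of percent inhibition against concentration.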

Assay [3] can be described thus: Antioxidant activity at 100 ug by ferric reducing antioxidant power assay. Type of assay: functional. The procedure, abridged:
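FRAP reagent: 10 vol 300 mM acetate buffer pH 3.6, 1 vol 10 mM TPTZ in 40 mM HCl, 1 vol 20 mM FeCl3, diluted to 1/3 with methanol, pre-warmed to 37 C. Diluted compound mixed with reagent, 8 min at 37 C, absorbance at 593 nm against methanol blank; expressed as lM ferric reduced to ferrous, calibrated with known ferrous ion.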

The structures appear in SMILES notation. Calls of active or inactive are those of the source. The calls are words filed in the database; no cut-off is given here.

Among the data in ChEMBL document CHEMBL1140585, “Synthesis and antioxidant properties of substituted 3-benzylidene-7-alkoxychroman-4-ones” (Bioorg Med Chem Lett, 2007) are IC50 and Activity values, retold here.

As a reminder, the IC50 is the concentration needed to halve the response being measured.

Regarding `CCOc1ccc2c(c1)OC/C(=C\c1ccc(O)c(O)c1)C2=O`, the IC50 in assay [1] was 11.9 µM; in assay [2], 24.3 µM. Moreover, in assay [3], the Activity turned out to be 62.7.

For the molecule `COc1ccc2c(c1)OC/C(=C\c1ccccc1OC)C2=O`, the IC50 in assay [1] and in assay [2] was > 100 µM throughout. Also, the result in assay [3] was inactive.

Consider `Cc1c(C)c2c(c(C)c1O)CCC(C)(C(=O)O)O2` (stereo unspecified) [TROLOX], for which the results for the concentration for half-maximal inhibition (IC50) in assay [1] and in assay [2] were 41.6 µM and 36.3 µM, respectively. Besides, the Activity in assay [3] turned out to be 41.9.

Take `CCCCOc1ccc2c(c1)OC/C(=C\c1ccc(O)c(O)c1)C2=O`: the results for the IC50 in assay [1] and in assay [2] were 11 µM and 24.5 µM, respectively. This molecule registered an Activity in assay [3] of 44.6.

`COc1ccc2c(c1)OC/C(=C\c1cc(OC)c(O)c(OC)c1)C2=O`: the results for the IC50 in assay [1] and in assay [2] were 11 µM and 30.8 µM, respectively. For the same molecule, the Activity in assay [3] was found to be 61.6.

As for `COc1ccc2c(c1)OC/C(=C\c1ccc(O)c(O)c1)C2=O`, the IC50 in assay [1] was 12.1 µM; in assay [2], 27.2 µM. In assay [3], the Activity stood at 71.6.

Turning to `COc1ccc2c(c1)OC/C(=C\c1ccc(O)cc1)C2=O`, the half-inhibitory concentration (IC50) in assay [1] and in assay [2] was > 100 µM throughout. For the same molecule, the result in assay [3] was inactive.

On to `COc1ccc(/C=C2\COc3cc(OC)ccc3C2=O)cc1`, for which the IC50 in assay [1] and in assay [2] was > 100 µM in each case. Also, the outcome in assay [3] was inactive.

For the molecule `COc1cccc(/C=C2\COc3cc(OC)ccc3C2=O)c1`, the 50% inhibitory concentration (IC50) in assay [1] and in assay [2] was > 100 µM in each case. Moreover, the result in assay [3] was inactive.

On to `CCCOc1ccc2c(c1)OC/C(=C\c1ccc(O)c(O)c1)C2=O`, for which the half-maximal inhibitory concentration (IC50) in assay [1] was 11.4 µM; in assay [2], 25.4 µM. The molecule further displayed an Activity in assay [3] of 53.8.

In the case of `O=C1/C(=C/c2ccc(O)c(O)c2)COc2cc(O)ccc21` [SAPPANONE A], the results for the IC50 in assay [1] and in assay [2] were 14.3 µM and 35 µM, respectively. In assay [3], this molecule showed an Activity of 49.3.

`O=C1/C(=C/c2ccc(O)cc2)COc2cc(O)ccc21`: the 50% inhibitory concentration (IC50) in assay [1] and in assay [2] was > 100 µM throughout. The result in assay [3] was inactive.
